ChEMBL document CHEMBL1147419, “Inhibition of estrone sulfatase (ES) by alkyl and cycloalkyl ester derivatives of 4-[(aminosulfonyl)oxy] benzoic acid” (Bioorg Med Chem Lett, 2004)

Columns and labels:
[1] = Partition coefficient (logP); type: physicochemical; details: octanol/water
[2] = target: T1, Steryl-sulfatase (Homo sapiens) (UniProt P08842); details: 0.25 uM
T1 sequence (whole entry): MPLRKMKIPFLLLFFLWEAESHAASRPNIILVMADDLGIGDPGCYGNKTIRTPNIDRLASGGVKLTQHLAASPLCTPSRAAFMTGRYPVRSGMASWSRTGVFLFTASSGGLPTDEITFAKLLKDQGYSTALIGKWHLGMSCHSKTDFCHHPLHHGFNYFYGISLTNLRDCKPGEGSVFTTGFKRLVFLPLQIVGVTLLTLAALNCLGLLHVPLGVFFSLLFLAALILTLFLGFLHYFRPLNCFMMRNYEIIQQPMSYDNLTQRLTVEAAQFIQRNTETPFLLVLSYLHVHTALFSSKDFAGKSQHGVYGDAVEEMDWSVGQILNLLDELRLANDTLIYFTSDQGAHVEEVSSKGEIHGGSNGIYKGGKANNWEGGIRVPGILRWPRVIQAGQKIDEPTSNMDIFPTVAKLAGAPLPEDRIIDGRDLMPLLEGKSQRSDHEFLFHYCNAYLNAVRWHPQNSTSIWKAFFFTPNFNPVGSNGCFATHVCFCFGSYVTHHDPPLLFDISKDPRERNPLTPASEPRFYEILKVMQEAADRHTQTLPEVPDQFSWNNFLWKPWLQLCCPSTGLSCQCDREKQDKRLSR

[3] = pKa value was determined; type: physicochemical
Method in brief: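 The starting phenols' pKa was measured spectroscopically from the change in phenolic UV absorption under acidic (pH 2), pH 9 and basic (pH 11) conditions.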

[4] = target: T2, Steryl-sulfatase (Homo sapiens, UniProt P08842); test: Inhibition of estrone sulfatase
T2 sequence (P08842 whole entry): T1 sequence (whole entry)

[5] = target: T1, Steryl-sulfatase (Homo sapiens); test: Inhibitory activity against estrone sulfatase at 20 uM (initial screening)
Method in brief: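 Placental microsomes, diluted to 115 µg/mL in 0.05 M Tris-HCl pH 7.2 and pre-warmed 5 min at 37 °C, incubated 20 min at 37 °C with ³H-estrone sulfate (20 µM/tube, 300,000 dpm). Inhibitors were added in ethanol, then dried under nitrogen. Toluene quench, then toluene-phase radioactivity counted by scintillation. Triplicates, uninhibited controls, boiled-microsome blanks.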

Compound | logP [1] | inhibition [2] [%] | pKa [3] | IC50 [4] [µM] | inhibition [5] [%]
CCCCOC(=O)c1ccc(OS(N)(=O)=O)cc1 | 2.7 |  |  |  | 
CCOC(=O)c1ccc(OS(N)(=O)=O)cc1 | 1.84 |  |  |  | 
NS(=O)(=O)Oc1ccc2c3c(c(=O)oc2c1)CCCCC3 [IROSUSTAT] | 2.65 | 56 | 8.27 |  | 
NS(=O)(=O)Oc1ccc(C(=O)OC2CCCCCCC2)cc1 | 3.87 |  | 8.09 | 0.17 | 82
CCCCCOC(=O)c1ccc(OS(N)(=O)=O)cc1 | 3.1 |  |  |  | 
Cc1cc(=O)oc2cc(OS(N)(=O)=O)ccc12 | 1.6 |  | 8 | 13.8 | 
NS(=O)(=O)Oc1ccc(C(=O)OC2CCCC2)cc1 | 2.68 |  | 8.73 | 9.3 | 62
COC(=O)c1ccc(OS(N)(=O)=O)cc1 | 1.49 |  |  |  | 
NS(=O)(=O)Oc1ccc(C(=O)OC2CCCCCC2)cc1 | 3.47 |  | 8.88 | 0.5 | 87
CCCCCCCCOC(=O)c1ccc(OS(N)(=O)=O)cc1 | 4.29 |  | 8.09 |  | 
CCCCCCOC(=O)c1ccc(OS(N)(=O)=O)cc1 | 3.49 |  |  |  | 
CCCCCCCCCCOC(=O)c1ccc(OS(N)(=O)=O)cc1 | 5.08 |  | 8.09 |  | 
C[C@]12CC[C@@H]3c4ccc(OS(N)(=O)=O)cc4CCC3[C@@H]1CCC2=O (single isomer, unassigned) [EMATE] | 3.8 |  | 8.37 |  | 
CCCCCCCOC(=O)c1ccc(OS(N)(=O)=O)cc1 | 3.89 |  |  |  | 
NS(=O)(=O)Oc1ccc(C(=O)OC2CCCCC2)cc1 | 3.08 |  | 8.81 | 1.7 | 84
CCCCCCCCCOC(=O)c1ccc(OS(N)(=O)=O)cc1 | 4.68 |  | 8.39 |  | 
CCCOC(=O)c1ccc(OS(N)(=O)=O)cc1 | 2.3 |  |  |  | 
